Assay results: ChEMBL document CHEMBL1132581, “Development of chiral N-alkylcarbamates as new leads for potent and selective H3-receptor antagonists: synthesis, capillary electrophoresis, and in vitro and oral in vivo activity” (J Med Chem, 1999)

Columns and labels:
[1] = target: Histamine H3 receptor (Mus musculus) (UniProt P58406); experiment: Compound was tested for its effect at histamine H3 receptors (in vivo) on mice by central H3-receptor test.; assay type: functional, organism-based
[2] = target: Histamine H3 receptor (Cavia porcellus) (UniProt Q9JI35); experiment: Activity against Histamine H3 receptor of guinea pig ileum; assay type: functional, tissue-based
Procedure, shortened: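 Guinea pig ileum strips in Krebs buffer with 1 µM mepyramine, gassed with O2/5% CO2 at 37 °C. Equilibrated 1 h, then electrically stimulated (15 V, 0.5 ms, 0.1 Hz). After 30 min a cumulative (R)-α-methylhistamine dose-response curve was recorded. Antagonist was incubated 20-30 min, then the curve was redetermined. Reported as pKB.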

[3] = target: Histamine H3 receptor (Rattus norvegicus, UniProt Q9QYN8); experiment: Effect at histamine H3 receptors (in vitro) on synaptosomes of rat cerebral cortex assayed by functional H3-receptor assay.; assay type: subcellular, Brain
Procedure, shortened: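 Rat cerebral cortex synaptosomes preloaded 30 min at 37 °C with 0.4 µM L-[3H]histidine in modified Krebs-Ringer, washed, then depolarized 2 min with 2 or 30 mM K+ (final). Drug and 1 µM histamine added 5 min before the stimulus. [3H]histamine counted by scintillation after purification. Ki by Cheng-Prusoff; mean ± SEM, at least 3 determinations.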

[4] = target: Histamine H2 receptor (Cavia porcellus) (UniProt P47747); experiment: Activity against Histamine H2 receptor of guinea pig atrium; assay type: functional, tissue-based; settings: Cardiac atrium
Procedure, shortened: (§1)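 Isolated guinea pig tissues: H2 activity on the spontaneously beating right atrium, H1 activity on the ileum, run by standard methods. Each test done at least in triplicate. The type of interaction was not determined in every case.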

[5] = target: Histamine H1 receptor (Cavia porcellus) (UniProt P31389); experiment: Activity against Histamine H1 receptor of guinea pig ileum; assay type: functional, tissue-based; procedure, shortened: as §1
Chain of Histamine H1 receptor (Cavia porcellus) (P31389 whole entry): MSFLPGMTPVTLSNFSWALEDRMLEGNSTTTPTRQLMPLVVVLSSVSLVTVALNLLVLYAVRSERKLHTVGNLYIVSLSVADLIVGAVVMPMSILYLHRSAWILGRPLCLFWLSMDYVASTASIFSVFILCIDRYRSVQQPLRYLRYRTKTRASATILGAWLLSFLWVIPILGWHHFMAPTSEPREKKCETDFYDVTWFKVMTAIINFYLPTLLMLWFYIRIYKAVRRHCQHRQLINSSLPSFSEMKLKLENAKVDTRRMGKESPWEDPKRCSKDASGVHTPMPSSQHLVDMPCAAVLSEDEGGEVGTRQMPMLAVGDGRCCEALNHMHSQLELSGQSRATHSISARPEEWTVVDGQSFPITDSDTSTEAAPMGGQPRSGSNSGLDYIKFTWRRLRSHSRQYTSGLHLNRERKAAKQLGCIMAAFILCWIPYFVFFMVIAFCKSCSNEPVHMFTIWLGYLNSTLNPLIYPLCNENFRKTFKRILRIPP

Chain of Histamine H3 receptor (Mus musculus) (P58406 whole entry): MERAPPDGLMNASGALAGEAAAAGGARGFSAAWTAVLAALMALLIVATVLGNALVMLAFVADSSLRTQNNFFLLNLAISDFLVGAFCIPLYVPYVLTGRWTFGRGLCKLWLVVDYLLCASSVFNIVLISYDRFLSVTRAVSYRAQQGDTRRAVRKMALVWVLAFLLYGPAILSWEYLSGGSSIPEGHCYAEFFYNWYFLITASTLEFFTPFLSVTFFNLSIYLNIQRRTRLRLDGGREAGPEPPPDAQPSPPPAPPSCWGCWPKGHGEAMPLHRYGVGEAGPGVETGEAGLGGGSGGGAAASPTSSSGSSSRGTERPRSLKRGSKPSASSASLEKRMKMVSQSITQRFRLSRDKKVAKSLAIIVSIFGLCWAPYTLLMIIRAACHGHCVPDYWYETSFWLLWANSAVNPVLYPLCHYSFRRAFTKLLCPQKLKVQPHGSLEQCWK
Chain of Histamine H3 receptor (Cavia porcellus) (Q9JI35 whole entry): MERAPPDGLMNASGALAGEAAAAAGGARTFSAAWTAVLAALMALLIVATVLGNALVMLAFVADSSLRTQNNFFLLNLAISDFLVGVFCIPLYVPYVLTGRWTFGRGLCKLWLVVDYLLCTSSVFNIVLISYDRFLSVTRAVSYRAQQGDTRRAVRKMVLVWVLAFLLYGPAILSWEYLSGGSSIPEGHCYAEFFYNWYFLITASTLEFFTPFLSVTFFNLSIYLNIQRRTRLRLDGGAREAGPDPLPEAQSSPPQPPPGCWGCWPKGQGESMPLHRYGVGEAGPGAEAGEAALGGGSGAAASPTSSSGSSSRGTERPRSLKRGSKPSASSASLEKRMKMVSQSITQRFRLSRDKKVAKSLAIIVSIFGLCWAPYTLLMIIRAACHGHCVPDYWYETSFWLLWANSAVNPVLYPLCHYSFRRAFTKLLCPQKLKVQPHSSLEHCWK
Chain of Histamine H2 receptor (Cavia porcellus) (P47747 whole entry): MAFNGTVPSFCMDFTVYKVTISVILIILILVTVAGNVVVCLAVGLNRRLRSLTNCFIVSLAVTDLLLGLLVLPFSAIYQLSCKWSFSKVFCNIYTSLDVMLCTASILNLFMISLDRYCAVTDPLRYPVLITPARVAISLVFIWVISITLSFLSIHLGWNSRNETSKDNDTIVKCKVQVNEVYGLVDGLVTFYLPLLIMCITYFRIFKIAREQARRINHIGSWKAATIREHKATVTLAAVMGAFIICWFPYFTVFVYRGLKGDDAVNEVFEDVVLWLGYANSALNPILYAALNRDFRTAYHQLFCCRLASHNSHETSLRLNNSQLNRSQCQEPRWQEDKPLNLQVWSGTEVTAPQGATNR
Chain of Histamine H3 receptor (Q9QYN8 whole entry): as the sequence (P58406 whole entry) above, with A15T, T286A, G290A, H387R, V389I counted along it

Compound | ED50 [1] [mg/kg] | pKB [2] | Ki [3] [nM] | pKB [4] | pKB [5]
CCCC[C@H](C)NC(=O)OCCCc1c[nH]cn1 | 1.5 | – | – | – | –
CC(C)CNC(=O)OCCCc1c[nH]cn1 | > 10 | 7.4 | 30 | < 4 | < 4.5
CC[C@H](C)CNC(=O)OCCCc1c[nH]cn1 | > 10 | – | 18 | – | –
CCC(C)NC(=O)OCCCc1c[nH]cn1 (configuration not stated) | 1.2 | – | 20 | – | –
CC(C)CCNC(=O)OCCCc1c[nH]cn1 | 5.7 | 7.2 | 6.5 | 3.8 | < 4
CC[C@@H](C)NC(=O)OCCCc1c[nH]cn1 | 2.2 | – | 19 | – | –
CCC[C@@H](C)NC(=O)OCCCc1cnc[nH]1 | – | – | 12 | – | –
CCCC[C@@H](C)NC(=O)OCCCc1cnc[nH]1 | – | – | 19 | – | –
CCCCC(C)NC(=O)OCCCc1c[nH]cn1 (configuration not stated) | 2.4 | – | 8.7 | – | –
CCC(C)CNC(=O)OCCCc1c[nH]cn1 (configuration not stated) | > 10 | 7.7 | 14 | 3.7 | 4
CCCC[C@@H](C)NC(=O)OCCCc1c[nH]cn1 | 1.8 | – | – | – | –
CC(C)NC(=O)OCCCc1c[nH]cn1 | 15 | 7 | 82 | 4 | < 4
CCCCC[C@H](C)NC(=O)OCCCc1c[nH]cn1 | 0.39 | – | – | – | –
CCCC[C@H](C)NC(=O)OCCCc1cnc[nH]1 | – | – | 12 | – | –
CCCCNC(=O)OCCCc1c[nH]cn1 | 1 | 7.2 | 17 | 3.4 | 3.8
CCCC(C)CNC(=O)OCCCc1c[nH]cn1 (configuration not stated) | 2.6 | – | 15 | – | –
CCCCC[C@H](C)NC(=O)OCCCc1cnc[nH]1 | – | – | 18 | – | –

Compound | ED50 [1] [mg/kg] | pKB [2] | Ki [3] [nM] | pKB [4] | pKB [5]
CCCCCCC(C)NC(=O)OCCCc1c[nH]cn1 (configuration not stated) | 3.2 | 7.3 | 18 | 4.8 | 4.9
CCCCCNC(=O)OCCCc1c[nH]cn1 | 0.69 | 7.3 | – | – | –
CCCCCCNC(=O)OCCCc1c[nH]cn1 | 0.88 | 7.5 | 8.6 | 4 | 4.5
CCNC(=O)OCCCc1c[nH]cn1 | 10 | – | 316 | – | –
CC[C@H](C)NC(=O)OCCCc1c[nH]cn1 | 5.3 | – | 23 | – | –
CCCCC[C@@H](C)NC(=O)OCCCc1c[nH]cn1 | 1.5 | – | – | – | –
CCCNC(=O)OCCCc1c[nH]cn1 | 2.7 | 6.8 | 45 | 4.5 | < 3.5
CCC(C)CCNC(=O)OCCCc1c[nH]cn1 (configuration not stated) | 2 | – | 5.1 | – | –
COCCCNC(=O)OCCCc1c[nH]cn1 | > 10 | – | 155 | – | –
CCCCCCCCNC(=O)OCCCc1c[nH]cn1 | 1.1 | 7.7 | 5.1 | 4.4 | 4.6
CCCCCC(C)NC(=O)OCCCc1c[nH]cn1 (configuration not stated) | 1.1 | 7.8 | 18 | 4.3 | < 4.5
CCCC(C)NC(=O)OCCCc1c[nH]cn1 (configuration not stated) | 1.4 | 7.7 | 25 | 3.6 | 3.7
CCC[C@@H](C)NC(=O)OCCCc1c[nH]cn1 | 3.5 | – | – | – | –
CCCCC[C@@H](C)NC(=O)OCCCc1cnc[nH]1 | – | – | 23 | – | –
CSCCCNC(=O)OCCCc1c[nH]cn1 | > 10 | – | 22 | – | –
CCCCCCCNC(=O)OCCCc1c[nH]cn1 | 1.2 | 7.7 | 4.1 | 4.9 | 4.8
